Activity calls are given as the source filed them. The calls are words filed in the database; no cut-off is given here.
How the values were obtained:
[1] = tested on: Staphylococcus aureus; test: Antibacterial activity against methicillin-resistant Staphylococcus aureus isolate M3 after 16 to 20 hrs by broth microdilution method; type: functional
Outline: (§1)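 CLSI broth microdilution in cation-adjusted Mueller-Hinton broth. A 4-6 h culture was diluted to about 10⁶ CFU/mL and mixed 1:1 with twofold compound dilutions (256–0.5 µg/mL before mixing) prepared from aqueous stocks. Plates were incubated at 37 °C for 16-20 h. Each concentration was tested in duplicate, and the experiment was repeated at least twice.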

[2] = tested on: Enterobacteriaceae; test: Antibacterial activity against NDM-1-producing Enterobacteriaceae isolate N6 after 16 to 20 hrs by broth microdilution method; type: functional
Outline: (§2)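 Broth microdilution per CLSI in cation-adjusted Mueller-Hinton broth; 4-6 h cultures (~10⁸ CFU/mL) diluted to ~10⁶ CFU/mL and mixed 1:1 with twofold dilutions of water-dissolved compound (256 to 0.5 µg/mL). Incubated 16-20 h at 37 °C; MIC read visually. Each concentration run in duplicate, whole experiment repeated at least twice. MRSA, KPC and NDM-1 strains were clinical isolates.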

[3] = tested on: Klebsiella pneumoniae; test: Antibacterial activity against carbapenemase-producing Klebsiella pneumoniae isolate K9 after 16 to 20 hrs by broth microdilution method; type: functional; outline: as §2
[4] = tested on: Staphylococcus aureus; test: Antibacterial activity against methicillin-resistant Staphylococcus aureus isolate M10 after 16 to 20 hrs by broth microdilution method; type: functional; outline: as §1
[5] = tested on: Staphylococcus aureus; test: Ratio of MBC for methicillin-resistant Staphylococcus aureus in presence of 50% serum to MBC for methicillin-resistant Staphylococcus aureus; type: functional
Outline: (§3)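 MRSA at 10⁵ CFU/mL in 50% Mueller-Hinton broth plus 50% sheep serum, plasma or defibrinated whole blood. Serum and plasma were separated by centrifugation at 3,500 rpm for 10 min. Aqueous compound dilutions (512–4 µg/mL before mixing) were combined 1:3 with the suspension and incubated 20-24 h at 37 °C. Wells were plated on Mueller-Hinton agar for a further 20-24 h; MBC was taken as no colonies.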

[6] = tested on: Staphylococcus aureus; test: Ratio of MBC for methicillin-resistant Staphylococcus aureus in presence of 50% plasma to MBC for methicillin-resistant Staphylococcus aureus; type: functional; outline: as §3
[7] = tested on: Enterobacteriaceae; test: Antibacterial activity against NDM-1-producing Enterobacteriaceae after 16 to 20 hrs by broth microdilution method; type: functional; outline: as §2
[8] = tested on: Staphylococcus aureus; test: Bactericidal activity against methicillin-resistant Staphylococcus aureus after 20 to 24 hrs in presence of 50% plasma by broth microdilution method; type: functional, organism-based; outline: as §3
[9] = tested on: Enterobacteriaceae; test: Antibacterial activity against NDM-1-producing Enterobacteriaceae isolate N1 after 16 to 20 hrs by broth microdilution method; type: functional; outline: as §2
[10] = tested on: Enterobacteriaceae; test: Antibacterial activity against NDM-1-producing Enterobacteriaceae isolate N10 after 16 to 20 hrs by broth microdilution method; type: functional; outline: as §2
[11] = tested on: Escherichia coli; test: Induction of outer membrane permeabilization in Escherichia coli ATCC 25922 at 20 ug/ml measured every 2 mins for 12 mins by NPN staining based fluorescence assay; type: functional, organism-based
Outline: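 Mid-log E. coli (~10^8 CFU/mL) in black plates pre-incubated about 40 min with NPN (10 µM, 50 µL). Baseline read 8 min (ex 350/em 420 nm), then compound added to 20 µg/mL final and fluorescence followed every 2 min for 12 min. Water-treated control.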

[12] = tested on: Staphylococcus aureus; test: Antibacterial activity against methicillin-resistant Staphylococcus aureus isolate M2 after 16 to 20 hrs by broth microdilution method; type: functional; outline: as §1
[13] = tested on: Staphylococcus aureus; test: Antibacterial activity against methicillin-resistant Staphylococcus aureus isolate M9 after 16 to 20 hrs by broth microdilution method; type: functional; outline: as §1
[14] = tested on: Staphylococcus aureus; test: Antibacterial activity against methicillin-resistant Staphylococcus aureus isolate M5 after 16 to 20 hrs by broth microdilution method; type: functional; outline: as §1
[15] = tested on: Enterobacteriaceae; test: Antibacterial activity against NDM-1-producing Enterobacteriaceae isolate N7 after 16 to 20 hrs by broth microdilution method; type: functional; outline: as §2
[16] = tested on: Klebsiella pneumoniae; test: Antibacterial activity against carbapenemase-producing Klebsiella pneumoniae after 16 to 20 hrs by broth microdilution method; type: functional; outline: as §2
[17] = tested on: Enterobacteriaceae; test: Antibacterial activity against NDM-1-producing Enterobacteriaceae isolate N5 after 16 to 20 hrs by broth microdilution method; type: functional; outline: as §2
[18] = tested on: Staphylococcus aureus; test: Induction of inner membrane permeabilization in Staphylococcus aureus ATCC 29213 at 20 ug/ml measured every 2 mins for 12 mins by propidium iodide staining based fluorescence assay; type: functional, organism-based
Outline: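 Mid-log cells (~10^8 CFU/mL) pre-incubated with propidium iodide (10 µM, 50 µL), 30 min for S. aureus and 40 min for E. coli. Fluorescence (ex 535/em 617 nm) read for 8 min, then compound added to 20 µg/mL final and monitored every 2 min for 12 min. Water-treated control.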

[19] = tested on: Klebsiella pneumoniae; test: Antibacterial activity against carbapenemase-producing Klebsiella pneumoniae isolate K2 after 16 to 20 hrs by broth microdilution method; type: functional; outline: as §2
[20] = tested on: HeLa; test: Cytotoxicity against human HeLa cells assessed as altered morphology at 1 to 2 times MIC after 24 hrs by optical microscopic method; type: cell-based
Outline: (§4)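 HeLa cells kept in DMEM with 10% FBS at 37 °C and 5% CO2, seeded in 12-well plates and left to adhere overnight. Cells then exposed 24 h to 1, 2, 4, 8 and 16 µg/mL, with 0.1% Triton X-100 as positive control and untreated wells as negative control. Cells washed with PBS, imaged for morphology, and stained 15 min at 37 °C with 2 µM calcein AM plus 4.5 µM PI for live/dead fluorescence.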

[21] = tested on: HeLa; test: Cytotoxicity against human HeLa cells at 1 to 2 times MIC after 24 hrs by calcein AM/propidium iodide staining based fluorescence microscopic method; type: cell-based; outline: as §4
[22] = tested on: Escherichia coli; test: Antibiofilm activity against Escherichia coli ATCC 25922 assessed as bacterial cell viability in biofilm at 4 ug/ml after 24 hrs (reference value: 25.9 log10CFU/ml); type: functional
Outline: (§5)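 Mid-log cells at ~10⁵ CFU/mL grown stationary in 96-well plates (S. aureus in MHB for 24 h; E. coli in M9 with 0.02% casamino acids and 0.5% glycerol for 72 h). After washing, biofilms exposed 24 h at 37 °C to 2-128 µg/mL; detached with trypsin-EDTA, serially plated, viability given as log10 CFU/well against an untreated control.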

[23] = tested on: Staphylococcus aureus; test: Antibiofilm activity against Staphylococcus aureus ATCC 29213 assessed as bacterial cell viability in biofilm at 64 ug/ml after 24 hrs (reference value: 21.9 log10CFU/ml); type: functional; outline: as §5
[24] = tested on: Staphylococcus aureus; test: Antibacterial activity against Staphylococcus aureus ATCC 29213 after 20 serial passages measured after 16 to 20 hrs by broth microdilution method; type: functional, organism-based
Outline: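 Sub-MIC serial passaging: after an initial broth microdilution MIC, cells grown at MIC/2 were transferred into a new MIC assay after each 24 h incubation, for 20 passages. MIC was plotted against days to follow resistance development. Passaging controls were norfloxacin for S. aureus and colistin for E. coli.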

[25] = tested on: Staphylococcus aureus; test: Ratio of MBEC to MIC for Staphylococcus aureus ATCC 29213; type: functional
Outline: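 For MBEC, biofilms grown 24 h at 37 °C from a 1:1000 dilution of exponential-phase culture, washed, exposed 24 h to two-fold compound dilutions in fresh medium, then recovered 24 h in medium alone; MBEC is the lowest concentration with no turbidity. MIC by CLSI broth microdilution in cation-adjusted MHB, ~10^6 CFU/mL inoculum, 37 °C, 16–20 h.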

[26] = tested on: Escherichia coli; test: Antibiofilm activity against Escherichia coli ATCC 25922 assessed as bacterial cell viability in biofilm at 16 ug/ml after 24 hrs (reference value: 25.9 log10CFU/ml); type: functional; outline: as §5

CCCCCCCCN(CCCCCCCC)C(=O)[C@@H](N)CCCCN.Cl.Cl
MIC [1]: 1 µg/mL
MIC [2]: 4 µg/mL
MIC [3]: 2 µg/mL
MIC [4]: 0.5 µg/mL
Ratio [5]: 1 - 2
Ratio [6]: 2 - 4
MIC [7]: 4 µg/mL
Activity [8]: Active
MIC [9]: 8 µg/mL
MIC [10]: 8 µg/mL
Activity [11]: Active
MIC [12]: 1 µg/mL
MIC [13]: 1 µg/mL
MIC [14]: 1 µg/mL
MIC [15]: 8 µg/mL
MIC [16]: 1 µg/mL
MIC [17]: 4 µg/mL
Activity [18]: Active
MIC [19]: 2 µg/mL

CCCCCCCCCN(CCCCCCCCC)C(=O)[C@@H](N)CCCN=C(N)N.Cl.Cl.Cl
MIC [1]: 1 µg/mL
MIC [2]: 4 µg/mL
MIC [3]: 4 µg/mL
MIC [4]: 2 µg/mL
Ratio [5]: 1 - 2
Ratio [6]: 2 - 4
Activity [20]: Non-Toxic
MIC [7]: 4 µg/mL
Activity [8]: Active
MIC [9]: 4 µg/mL
MIC [10]: 4 µg/mL
Activity [11]: Active
MIC [12]: 1 µg/mL
MIC [13]: 2 µg/mL
MIC [14]: 2 µg/mL
MIC [15]: 2 µg/mL
MIC [16]: 4 µg/mL
Activity [21]: Non-Toxic
MIC [17]: 4 µg/mL
Activity [18]: Active
MIC [19]: 4 µg/mL

CCCCCCCCCCN(CCCCCCCCCC)C(=O)[C@@H](N)CCCCN.Cl.Cl
MIC [1]: 2 µg/mL
MIC [2]: 4 µg/mL
MIC [3]: 4 µg/mL
MIC [4]: 1 µg/mL
Ratio [5]: 1 - 2
Ratio [6]: 2 - 4
MIC [7]: 4 µg/mL
Activity [8]: Active
MIC [9]: 4 µg/mL
MIC [10]: 4 µg/mL
Activity [11]: Active
MIC [12]: 1 µg/mL
MIC [13]: 1 µg/mL
MIC [14]: 2 µg/mL
MIC [15]: 4 µg/mL
MIC [16]: 2 µg/mL
MIC [17]: 4 µg/mL
Activity [18]: Active
MIC [19]: 4 µg/mL

CCCCCCCCCN(CCCCCCCCC)C(=O)[C@@H](N)CCCCN.Cl.Cl
MIC [1]: 1 µg/mL
MIC [2]: 2 µg/mL
MIC [3]: 2 µg/mL
MIC [4]: 0.5 µg/mL
Ratio [5]: 1 - 2
Ratio [6]: 2 - 4
Activity [20]: Non-Toxic
MIC [7]: 2 µg/mL
Activity [22]: 23.9 log10CFU
Activity [23]: 7.9 log10CFU
Activity [8]: Active
Activity [24]: Active
MIC [9]: 2 µg/mL
MIC [10]: 4 µg/mL
Ratio [25]: 64
Activity [11]: Active
MIC [12]: 1 µg/mL
MIC [13]: 1 µg/mL
MIC [14]: 1 µg/mL
MIC [15]: 2 µg/mL
MIC [16]: 2 µg/mL
Activity [21]: Non-Toxic
Activity [26]: 4.1 log10CFU
MIC [17]: 2 µg/mL
Activity [18]: Active
MIC [19]: 2 µg/mL

CCCCCCCCCCN(CCCCCCCCCC)C(=O)[C@@H](N)CCCN=C(N)N.Cl.Cl.Cl
MIC [1]: 2 µg/mL
MIC [2]: 4 µg/mL
MIC [3]: 4 µg/mL
MIC [4]: 2 µg/mL
Ratio [5]: 1 - 2
Ratio [6]: 2 - 4
MIC [7]: 4 µg/mL
Activity [8]: Active
MIC [9]: 4 µg/mL
MIC [10]: 8 µg/mL
Activity [11]: Active
MIC [12]: 1 µg/mL
MIC [13]: 2 µg/mL
MIC [14]: 2 µg/mL
MIC [15]: 4 µg/mL
MIC [16]: 4 µg/mL
MIC [17]: 4 µg/mL
Activity [18]: Active
MIC [19]: 4 µg/mL

CCCCCCCCN(CCCCCCCC)C(=O)[C@@H](N)CCCN=C(N)N.Cl.Cl.Cl
MIC [1]: 0.5 µg/mL
MIC [2]: 4 µg/mL
MIC [3]: 8 µg/mL
MIC [4]: 0.5 µg/mL
Ratio [5]: 1 - 2
Ratio [6]: 2 - 4
MIC [7]: 4 µg/mL
Activity [8]: Active
MIC [9]: 8 µg/mL
MIC [10]: 8 µg/mL
Activity [11]: Active
MIC [12]: 1 µg/mL
MIC [13]: 1 µg/mL
MIC [14]: 1 µg/mL
MIC [15]: 4 µg/mL
MIC [16]: 4 µg/mL
MIC [17]: 4 µg/mL
Activity [18]: Active
MIC [19]: 4 µg/mL

— ChEMBL document CHEMBL4130549, “Synthesis and bioactivities study of new antibacterial peptide mimics: The dialkyl cationic amphiphiles” (Eur J Med Chem, 2018)
